Assay results from publication PMC5026623 (Circulation research, 2016).
pKd: −log10 of the molar value.

Biological target: apoA1 (Homo sapiens, UniProt P02647)
Assay: surface plasmon resonance, protein immobilised on CM5 chip
Type: binding
In short: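 Biosensor binding-kinetics run: apoA1 covalently coupled to a CM5 sensor chip, with apoA2 and apoE coupled the same way for comparison. Kinetics of test lipid binding to the immobilised protein recorded.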

apoA1, sequence (P02647 25-267): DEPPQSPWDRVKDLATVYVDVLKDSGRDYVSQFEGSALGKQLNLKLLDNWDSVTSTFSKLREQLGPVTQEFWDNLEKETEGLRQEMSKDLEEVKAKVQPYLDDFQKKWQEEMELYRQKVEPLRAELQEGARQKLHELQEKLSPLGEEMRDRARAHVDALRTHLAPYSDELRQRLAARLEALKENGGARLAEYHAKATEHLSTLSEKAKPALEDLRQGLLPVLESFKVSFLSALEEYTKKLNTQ

- pKd: 6.85
Substance: PIP2
